Residue numbers refer to the chain shown, from its start. Numbers in names are those of the source. Entries after “also recorded” stand apart in the source; their conditions may differ.
Assays:
14‐3‐3 [1] = settings: cited from earlier work
[2] = Oligomeric status by native PAGE; type: physicochemical; settings: 15 μg protein, 10% native gel (legend: 12%), Coomassie blue
Method in brief: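 Purified untagged 14‐3‐3ζ WT and mutant apoproteins (E. coli‐expressed, Ni‐NTA plus size exclusion, TEV‐cleaved), buffer‐exchanged into 50 mM Na‐HEPES pH 8.0, 150 mM NaCl, 10% glycerol, then run under nondenaturing conditions. Migration read as monomer or dimer.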

[3] = Gel filtration, Hiload 16/600 Superdex 200; type: physicochemical
Method in brief: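 After His‐tag removal with TEV protease, untagged 14‐3‐3ζ WT or mutant protein from E. coli BL21 DE3 was run on the Superdex 200 column in 50 mM Tris/Cl pH 8.0, 400 mM NaCl, 10% glycerol. Peak fractions collected and elution profile recorded.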

[4] = test system: 14‐3‐3ζ WT and mutant proteins; experiment: ATPase activity; type: biochemical, human; settings: 10 μM protein, 1 mM ATP, 37°C, 2 h; three independent experiments
[5] = test system: FAM‐labeled peptides (mode2 phosphopeptide); experiment: Peptide binding ability of 14‐3‐3ζ mutant proteins by fluorescence polarization; settings: FP; FAM‐labeled peptide 62.5 nM, protein 8 to 0.0625 μM, 25°C, 30 min
Method in brief: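 Untagged 14‑3‑3ζ mutants (E. coli BL21 DE3; Ni‑NTA, SEC, TEV cleavage) in 50 mM Na‑HEPES pH 8.0, 150 mM NaCl, 10% glycerol. Protein titrated 8 to 0.0625 μM against constant 62.5 nM N‑terminal FAM‑labeled phosphopeptide. Incubated 30 min at 25°C in the dark before anisotropy reading; K_D fitted.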

14‐3‐3 [6] = settings: ref 16 (Ramteke et al.); cited from earlier work
[7] = Thermal stability by nano‐DSF; type: physicochemical

Question: Which results are given for `Nc1ncnc2c1ncn2[C@@H]1O[C@H](COP(=O)(O)O)[C@@H](O)[C@H]1O` [AMP]?
Answer: binding to 14‐3‐3 alone (14‐3‐3 [1]): Neither AMP nor the nonphospho ChREBP peptide alone can bind strongly to the 14‐3‐3; effect of AMP on 14‐3‐3‐ChREBP peptide complex (14‐3‐3 [1]): stabilizes 14‐3‐3‐ChREBP peptide‐complex

Question: With “14‐3‐3ζ WT: wild-type 14‐3‐3ζ protein expressed in E. coli” as the molecule, how does the “migration on native PAGE / oligomeric state” value [2] read?
Answer: Its value is “migrated as dimers”.

Question: What about the “gel filtration elution volume” value [3] of the same molecule?
Answer: Its value is 68 mL.

B1: Y82A: 14‐3‐3ζ mutant, monomer, ATPase null mutant (protein)
chain: MDKNELVQKAKLAEQAERYDDMAACMKSVTEQGAELSNEERNLLSVAYKNVVGARRSSWRVVSSIEQKTEGAEKKQQMAREAREKIETELRDICNDVLSLLEKFLIPNASQAESKVFYLKMKGDYYRYLAEVAAGDDKKGIVDQSQQAYQEAFEISKKEMQPTHPIRLGLALNFSVFYYEILNSPEKACSLAKTAFDEAIAELDTLSEESYKDSTLIMQLLRDNLTLWTSDTQGDEAEAGEGGEN
modifications: left off: His6, end not stated, cleaved
Question: For B1, which “ATPase activity (in words, compared with WT)” value [4] is on record?
Answer: The value was “near background luminescence readings‐ it is practically an ATPase null mutant”.

Question: What about the “peptide binding of 14‐3‐3ζ mutant protein (in words)” value (from here on “peptide binding”) [5] of the same molecule?
Answer: The value was “bound the peptide with comparable affinity to the WT; also recorded: bind all peptides with the same affinity as the WT”.

Question: What about the “migration on native PAGE / oligomeric state” value [2] of the same molecule?
Answer: Its value is “could be monomeric in nature”.

Question: And the “gel filtration elution volume” value [3]?
Answer: The value was 74 mL.

B2: D124A (protein)
chain: B1 chain with A82Y, D124A
modifications: left off: His6, end not stated, cleaved
Question: For B2, which “ATPase activity (in words, compared with WT)” value [4] is on record?
Answer: The value was “higher than that of the WT protein; also recorded: enhanced ATPase activity”.

Question: And the “peptide binding” value [5]?
Answer: The value was “defective in peptide binding”.

Question: What about the “migration on native PAGE / oligomeric state” value [2] of the same molecule?
Answer: The value was “migrated as dimers”.

Question: What about the “ATPase activity (earlier study)” value (14‐3‐3 [6]) of the same molecule?
Answer: Its value is “increase in ATPase activity”.

B3: N173V (protein)
chain: B1 chain with A82Y, N173V
modifications: left off: His6, end not stated, cleaved
Question: For B3, which “ATPase activity (in words, compared with WT)” value [4] is on record?
Answer: Its value is “had increased ATPase activity and has more affinity for ATP; also recorded: enhanced ATPase activity”.

Question: And the “peptide binding” value [5]?
Answer: The value was “defective in peptide binding assays; also recorded: binds less well to the phosphopeptide ligands”.

Question: What about the “thermal stability (in words)” value [7] of the same molecule?
Answer: The value was “more stable than the D124A”.

Question: And the “migration on native PAGE / oligomeric state” value [2]?
Answer: Its value is “migrated as dimers”.

B4: E180AN173V: 14‐3‐3ζ double mutant (protein)
chain: B1 chain with A82Y, N173V, E180A
modifications: left off: His6, end not stated, cleaved
Question: For B4, which “thermal stability (in words)” value [7] is on record?
Answer: Its value is “most unstable and prone to aggregation”.

Question: What about the “migration on native PAGE / oligomeric state” value [2] of the same molecule?
Answer: The value was “migrated as dimers”.
